Measurements: publication PMC3674282 (Nature Communications, 2013)
Substitutions are numbered along the chain they refer to.

What was measured:
[1] = solubility; assay type: physicochemical; conditions: in words
[2] = target: T1, Ac-AChBP (Aplysia californica, UniProt Q8WSF8); assay: affinity by tryptophan fluorescence quenching; assay type: binding
T1 sequence (Q8WSF8 20-236): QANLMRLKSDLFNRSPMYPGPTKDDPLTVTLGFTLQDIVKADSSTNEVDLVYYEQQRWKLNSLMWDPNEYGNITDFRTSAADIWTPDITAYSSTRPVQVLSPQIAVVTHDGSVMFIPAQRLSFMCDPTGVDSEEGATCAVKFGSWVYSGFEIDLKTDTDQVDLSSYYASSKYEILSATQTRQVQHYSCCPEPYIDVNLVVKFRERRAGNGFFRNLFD
Procedure, shortened: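 Untagged wild-type Ac-AChBP, purified from Sf21 insect cells, at 1 μM in binding sites, equilibrated with a dilution series of test compound for 1 h. Tryptophan fluorescence read on a plate reader: excitation 280 nm, emission 340 nm (slit 8 nm). Data normalised and pKi obtained by fitting a sigmoidal dose–response curve.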

[3] = target: human α7 nAChRs (Homo sapiens, UniProt P36544); assay: electrophysiology on Xenopus oocytes expressing human α7 nAChR; assay type: cell-based
[4] = target: T1, Ac-AChBP; assay: isothermal titration calorimetry; assay type: binding; conditions: 25°, PBS
Procedure, shortened: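 The protein was dialysed into PBS and the test compound was dissolved in the same buffer. Titrations ran on a VP-ITC microcalorimeter at 25°. Heat of dilution from ligand titrated into buffer alone was subtracted as background. Data were fitted by non-linear least squares to a one-set-of-sites model.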

[5] = target: T1, Ac-AChBP; assay: titration of AO with Ac-AChBP by AO fluorescence quenching; assay type: binding; conditions: AO 100 μM titrated with Ac-AChBP, absence of nicotine
Procedure, shortened: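 Test compound at 100 μM was titrated with increasing Ac-AChBP. Its own fluorescence was monitored with excitation at 495 nm and emission at 525 nm (slit 10 nm). A competition arm, where indicated, included 1 mM nicotine.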

[6] = target: T1, Ac-AChBP; assay: biochemical; assay type: binding
[7] = target: T2, Ac-AChBP Y186A (Aplysia californica, UniProt Q8WSF8, Y205A); assay: radioligand displacement on mutant Ac-AChBP Y186A; assay type: binding; conditions: Y186 mutated to alanine
T2 sequence (Q8WSF8 20-236 Y205A): T1 sequence (Q8WSF8 20-236) with Y186A

[8] = target: T3, Ac-AChBP Y193A (Aplysia californica, UniProt Q8WSF8, Y212A); assay: radioligand displacement on mutant Ac-AChBP Y193A; assay type: binding; conditions: Y193 mutated to alanine
T3 sequence (Q8WSF8 20-236 Y212A): T1 sequence (Q8WSF8 20-236) with Y193A

[9] = target: T1, Ac-AChBP; assay: equilibrium titration of binding sites by tryptophan fluorescence quenching; conditions: Ac-AChBP 20 μM binding sites
Procedure, shortened: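 Ac-AChBP (20 μM in binding sites) was titrated with rising test compound until quenching fell below 8%. Tryptophan emission was read at 340 nm with excitation at 280 nm. Stoichiometry came from a straight line fitted through the average of the plateau points.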

[10] = target: human α7 nAChR (Homo sapiens, UniProt P36544); assay: radioligand displacement; assay type: binding
Procedure, shortened: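 SH-SY5Y neuroblastoma cells expressing human α7 nAChR were washed three times, stored as frozen pellets at −80 °C, then resuspended in ice-cold buffer and sonicated. Incubation used PBS/20 mM Tris pH 7.4/0.05% Tween, test compound at 10−3–10−11 M and [3H]MLA at 2 nM final, for 1.5 h at room temperature with shaking and protected from light. Bound label was collected on PEI-pretreated GF/C filters, washed with ice-cold 50 mM Tris pH 7.4 and counted. Curves were fitted by non-linear least squares; mean±s.e.m. of ≥3 independent experiments.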

Sequence of human α7 nAChR (P36544 23-502): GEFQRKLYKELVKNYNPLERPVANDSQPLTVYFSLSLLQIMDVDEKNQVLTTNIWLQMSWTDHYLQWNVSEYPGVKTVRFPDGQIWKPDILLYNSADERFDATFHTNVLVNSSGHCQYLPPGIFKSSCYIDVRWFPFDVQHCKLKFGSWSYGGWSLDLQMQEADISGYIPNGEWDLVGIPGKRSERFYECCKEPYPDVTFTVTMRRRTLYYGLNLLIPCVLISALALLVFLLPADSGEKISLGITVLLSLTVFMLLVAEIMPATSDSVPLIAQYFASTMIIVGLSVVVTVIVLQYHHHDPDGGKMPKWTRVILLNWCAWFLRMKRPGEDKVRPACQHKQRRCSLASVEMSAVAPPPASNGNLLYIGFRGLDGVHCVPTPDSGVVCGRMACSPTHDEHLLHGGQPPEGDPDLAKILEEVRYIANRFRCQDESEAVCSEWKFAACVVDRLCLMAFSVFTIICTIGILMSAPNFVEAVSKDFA
Sequence of human α7 nAChRs (P36544 23-502): as above

Compound: CN(C)c1ccc2cc3ccc(N(C)C)cc3nc2c1 [AO, acridine orange]
- solubility [1]: highly soluble
- Ki [2]: 1.58 µM
- IC50 [3]: 7.3 µM
- stoichiometric ratio (n) by ITC ([4]; 0.5 mM ligand into 20 μM Ac-AChBP): 3–4
- Kd ([4]; Kd by ITC): 1.86 µM
- stoichiometric ratio at which Ac-AChBP quenched AO fluorescence [5]: 0.3

Compound: Cc1cc(C)nc(C(=N)Nc2nc(-c3ccccn3)cc3ccccc23)n1 [VUF9432, 4,6-dimethyl-N-(3-(pyridin-2-yl)isoquinoline-1-yl)-pyrimidine-2-carboximidamide]
- Ki [6]: 11 µM
- affinity for Ac-AChBP Y186A mutant [7]: loss of affinity
- solubility [1]: not very soluble
- affinity for Ac-AChBP Y193A mutant [8]: loss of affinity
- stoichiometric ratio ligand/AChBP (ligands per protomer/binding site) [9]: three
- effect on α7 nAChR expressed in oocytes ([3]; data not shown): did not observe any effect
- pKi for α7 nAChR ([10]; [3H]MLA displacement, radioligand not fully displaced): around five
- displacement of [3H]MLA at the highest concentration tested ([10]; highest concentration tested): not fully displaced

Compound: Nc1nc(-c2ccccn2)cc2ccccc12 [compound 2, 1-Amino-3-(2-pyridyl)isoquinoline]
- stoichiometric ratio ligand/AChBP (ligands per protomer/binding site) [9]: multiple copies

Compound: Nc1nc(-c2cccnc2)cc2ccccc12 [compound 3, 1-Amino-3-(3-pyridyl)isoquinoline]
- stoichiometric ratio ligand/AChBP (ligands per protomer/binding site) [9]: multiple copies
